Assay results from ChEMBL document CHEMBL1122670, “Synthesis of previously inaccessible quinazolines and 1,4-benzodiazepines as potential anticonvulsants” (J Med Chem, 1984).
Activity calls are given as the source filed them.

Tests used:
[1] = Compound was determined in rotarod test and expressed as TD50; type: ADME, organism-based; settings: mouse, in vivo
How it was run: (§1)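 ADD Program screen in mice. Doses of 30, 100, 300 and 600 mg/kg were given, four animals per dose, with tests at 30 min and at 4 h. sc Met endpoint: no threshold seizure (single clonic spasm of 5 s) after an sc convulsant dose 99 of pentylenetetrazol. Rotorod assessed acute neurotoxicity.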

[2] = system: Mus musculus; assay: Effective dose (ED50) was determined in sc Met (pentylenetetrazole) seizure threshold test; I = Inactive at all doses including 600 mg/kg; type: functional, organism-based; set-up: dose 600 mg/kg
How it was run: as §1, with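 “neurotoxicity. ED50/TD50 were estimated graphically; Litchfield-Wilcoxon 95% confidence limits were added for selected cases.” for “neurotoxicity.”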

[3] = system: Mus musculus; assay: Evaluated for seizure threshold test at a dose 75 mg/kg &MST is the metrazole seizure threshold to persistent clonus; I = Inactive.; type: functional, organism-based; set-up: dose 75 mg/kg
How it was run: (§2)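 0.5% pentylenetetrazol (with 0.9% NaCl and 0.001% heparin) was infused into a lateral tail vein at 6.31 μL/s. Time to 3 s of persistent clonus (MST) or hindlimb tonic flexion (MMT) was converted to mg/kg infused. Tested at 0.5 h (some at 4 h or 1 h). Results are % change from controls, by Student's t test.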

[4] = system: Mus musculus; assay: Evaluated for seizure threshold test at a dose 75 mg/kg &MMT is the maximal metrazole threshold to tonic flexion.; type: functional; how it was run: as §2
[5] = system: Mus musculus; assay: Effective dose (ED50) was determined in sc Met (pentylenetetrazole) seizure threshold test; I = Inactive.; type: functional, organism-based
How it was run: as §1, with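 “neurotoxicity. ED50/TD50 were estimated graphically; Litchfield-Wilcoxon 95% confidence limits were added for selected cases.” for “neurotoxicity.”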

[6] = system: Mus musculus; assay: Evaluated for seizure threshold test at a dose 25 mg/kg &MST is the metrazole seizure threshold to persistent clonus; I = Inactive.; type: functional, organism-based; set-up: dose 25 mg/kg; how it was run: as §2
[7] = system: Mus musculus; assay: Evaluated for seizure threshold test at a dose 25 mg/kg &MMT is the maximal metrazole threshold to tonic flexion; I = Inactive.; type: functional, organism-based; set-up: dose 25 mg/kg; how it was run: as §2
[8] = species on record: Mus musculus; assay: Compound was determined in rotarod test and expressed as TD50; I = Inactive.; type: ADME, organism-based; settings: in vivo
How it was run: as §1, with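 “neurotoxicity. ED50/TD50 were estimated graphically; Litchfield-Wilcoxon 95% confidence limits were added for selected cases.” for “neurotoxicity.”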

[9] = target: GABA-A receptor; anion channel; assay: Binding affinity for umolar GABA-A central benzodiazepine receptor; type: protein-complex assay, Mus musculus
[10] = system: Mus musculus; assay: Evaluated for seizure threshold test at a dose 300 mg/kg &MMT is the maximal metrazole threshold to tonic flexion.; type: functional; how it was run: as §2
[11] = system: Mus musculus; assay: Effective dose (ED50) was determined in sc Met (pentylenetetrazole) seizure threshold test; type: functional
How it was run: as §1, with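 “neurotoxicity. ED50/TD50 were estimated graphically; Litchfield-Wilcoxon 95% confidence limits were added for selected cases.” for “neurotoxicity.”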

[12] = system: Mus musculus; assay: Evaluated for seizure threshold test at a dose 300 mg/kg &MST is the metrazole seizure threshold to persistent clonus; NA - Inactive.; type: functional, organism-based; set-up: dose 300 mg/kg; how it was run: as §2
[13] = system: Mus musculus; assay: In vivo inhibition of Benzodiazepine (BDZ) binding in mice; type: functional, organism-based
[14] = system: Mus musculus; assay: Evaluated for seizure threshold test at a dose 100 mg/kg & MMT is the maximal metrazole threshold to tonic flexion.; type: functional
How it was run: (§3)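 At 0.5 h (some at 1 or 4 h), 0.5% pentylenetetrazol in 0.9% NaCl with 0.001% heparin was infused into the tail vein at 6.31 μL/s. Time to 3 s persistent clonus (MST) or tonic flexion (MMT) was converted to mg/kg, reported as % change vs controls, Student's t test.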

[15] = system: Mus musculus; assay: Evaluated for seizure threshold test at a dose 49 mg/kg & MST is the metrazole seizure threshold to persistent clonus; type: functional; how it was run: as §3
[16] = system: Mus musculus; assay: Evaluated for seizure threshold test at a dose 39 mg/kg & MMT is the maximal metrazole threshold to tonic flexion.; type: functional; how it was run: as §3
[17] = system: Mus musculus; assay: Evaluated for seizure threshold test at a dose 100 mg/kg & MST is the metrazole seizure threshold to persistent clonus; type: functional; how it was run: as §3
[18] = system: Mus musculus; assay: Evaluated for seizure threshold test at a dose 300 mg/kg & MST is the metrazole seizure threshold to persistent clonus; I = Inactive.; type: functional, organism-based; set-up: dose 300 mg/kg; how it was run: as §2
[19] = system: Mus musculus; assay: Evaluated for seizure threshold test at a dose 300 mg/kg & MMT is the maximal metrazole threshold to tonic flexion; type: functional; how it was run: as §2
[20] = system: Mus musculus; assay: Evaluated for seizure threshold test at a dose 50 mg/kg &MMT is the maximal metrazole threshold to tonic flexion.; type: functional; how it was run: as §3
[21] = system: Mus musculus; assay: Evaluated for seizure threshold test at a dose 30 mg/kg &MMT is the maximal metrazole threshold to tonic flexion.; type: functional; how it was run: as §3
[22] = system: Mus musculus; assay: Evaluated for seizure threshold test at a dose 50 mg/kg &MST is the metrazole seizure threshold to persistent clonus; type: functional; how it was run: as §3
[23] = system: Mus musculus; assay: Evaluated for seizure threshold test at a dose 30 mg/kg &MST is the metrazole seizure threshold to persistent clonus; type: functional; how it was run: as §3
[24] = system: Mus musculus; assay: Evaluated for seizure threshold test at a dose 300 mg/kg &MST is the metrazole seizure threshold to persistent clonus; type: functional; how it was run: as §3
[25] = system: GABA-A receptor; anion channel; assay: Inhibition of binding to GABA-A central benzodiazepine receptor (Inactive); type: protein-complex assay, Mus musculus
[26] = system: Mus musculus; assay: Evaluated for seizure threshold test at a dose 300 mg/kg &MMT is the maximal metrazole threshold to tonic flexion; I = Inactive; type: functional, organism-based; set-up: dose 300 mg/kg; how it was run: as §3
[27] = system: Mus musculus; assay: Evaluated for seizure threshold test at a dose 600 mg/kg &MST is the metrazole seizure threshold to persistent clonus; type: functional; how it was run: as §3
[28] = system: Mus musculus; assay: Evaluated for seizure threshold test at a dose 600 mg/kg &MMT is the maximal metrazole threshold to tonic flexion.; type: functional; how it was run: as §2
[29] = system: Mus musculus; assay: Evaluated for seizure threshold test at a dose 100 mg/kg & MST is the metrazole seizure threshold to persistent clonus; I = inactive; type: functional, organism-based; set-up: dose 100 mg/kg; how it was run: as §3
[30] = system: Mus musculus; assay: Evaluated for seizure threshold test at a dose 300 mg/kg & MMT is the maximal metrazole threshold to tonic flexion; I - inactive; type: functional, organism-based; set-up: dose 300 mg/kg; how it was run: as §3
[31] = target: GABA-A receptor; anion channel (Mus musculus) (UniProt Q8BHJ7+P26048+Q8QZW7+P50571+Q9R0Y8+P22723+A2AMW3+P62812+Q9JLF1+P26049+P22933+Q9D6F4+P63080+P27681+P16305); assay: Inhibition of binding to GABA-A central benzodiazepine receptor (inactive); type: protein-complex assay
[32] = Compound was evaluated for median lethal dose; type: ADME, organism-based; settings: mouse, in vivo; read-out: LD
[33] = system: Mus musculus; assay: Evaluated for seizure threshold test at a dose 300 mg/kg & MST is the metrazole seizure threshold to persistent clonus; type: functional; how it was run: as §3
[34] = system: Mus musculus; assay: Evaluated for seizure threshold test at a dose 100 mg/kg & MMT is the maximal metrazole threshold to tonic flexion; I = inactive; type: functional, organism-based; set-up: dose 100 mg/kg; how it was run: as §3

SMILES	TD50 [1] [mg/kg]	ED50 [5]	Change [6]	Change [7]	TD50 [8]	ED50 [11] [mg/kg]	other results
Cc1cc2c(c(C#N)c1C)NC(=O)NC2C (stereo not given)	300	–	–	–	–	–	ED50 [2]: inactive; Change [3]: Not significant; Change [4]: -16%
Cc1cc(C(=O)c2ccccc2)c(O)c(C#N)c1C	–	inactive	Not significant	Not significant	Not Active	–	–
Cc1cc2c(C)nc(O)nc2c(C#N)c1C	–	inactive	Not significant	Not significant	Not Active	–	–
O=C1NC(=O)C(c2ccccc2)(c2ccccc2)N1 [PHENYTOIN]	–	–	–	–	–	–	Ki [9]: 155 µM
CC(=O)c1cc(-c2ccccc2)c(-c2ccccc2)c(C#N)c1N	> 600	–	–	–	–	260	Change [10]: 20%; Change [12]: inactive
Cc1cc2c(c(C#N)c1C)NC(=O)CN=C2c1ccccc1F	710	–	–	–	–	48.9	IC50 [13]: 0.01 nM; Change [14]: 50%; Change [15]: 23%; Change [16]: 30%; Change [17]: 65%
Cc1cc(C(=O)C2CCCCC2)c(N)c(C#N)c1C	> 600	–	–	–	–	410	Change [18]: Not significant; Change [19]: 17%
Cc1ccccc1-n1c(C)nc2ccccc2c1=O [METHAQUALONE]	–	–	–	–	–	–	Change [20]: 40%; Change [21]: 17%; Change [22]: 42%; Change [23]: 18%
Cc1cc2c(-c3ccccc3F)ncnc2c(C#N)c1C	–	inactive	Not significant	Not significant	Not Active	–	–
CC(=O)c1cc(C)c(C)c(C#N)c1N	> 600	–	–	–	–	300	Change [10]: 13%; Change [24]: 15%
Cc1cc2c(c(C#N)c1C)NC(=O)CN=C2C1CC1	600	–	–	–	–	–	IC50 [25]: Not Active; ED50 [2]: inactive; Change [24]: 300%; Change [26]: inactive
Cc1cc2c(-c3ccccc3)ncnc2c(C#N)c1C	–	inactive	Not significant	Not significant	Not Active	–	–
Cc1cc2c(c(C#N)c1C)NC=NC2C1CC1 (stereo not given)	–	inactive	Not significant	Not significant	Not Active	–	–
Cc1cc(C(=O)C2CC2)c(N)c(C#N)c1C	> 600	–	–	–	–	600	Change [27]: 23%; Change [28]: 37%
Cc1cc2c(c(C#N)c1C)NC(=O)CN=C2c1ccccc1	> 1000	–	–	–	–	370	Change [29]: inactive; Change [30]: inactive; Change [31]: inactive; LD50 [32]: > 2 mg/kg; Change [33]: 44%; Change [34]: inactive
